Calls of active or inactive are those of the source. The rule behind the calls is not given here.
What was measured:
[1] = biological target: T1, Protein deacetylase HDAC6 (Homo sapiens) (UniProt Q9UBN7); experiment: Inhibition of HDAC6 in human SEM cells assessed as increase in acetyl-alpha tubulin expression at 0.1 to 10 uM after 24 hrs by immunoblot assay; type: cell-based
T1 sequence (whole entry): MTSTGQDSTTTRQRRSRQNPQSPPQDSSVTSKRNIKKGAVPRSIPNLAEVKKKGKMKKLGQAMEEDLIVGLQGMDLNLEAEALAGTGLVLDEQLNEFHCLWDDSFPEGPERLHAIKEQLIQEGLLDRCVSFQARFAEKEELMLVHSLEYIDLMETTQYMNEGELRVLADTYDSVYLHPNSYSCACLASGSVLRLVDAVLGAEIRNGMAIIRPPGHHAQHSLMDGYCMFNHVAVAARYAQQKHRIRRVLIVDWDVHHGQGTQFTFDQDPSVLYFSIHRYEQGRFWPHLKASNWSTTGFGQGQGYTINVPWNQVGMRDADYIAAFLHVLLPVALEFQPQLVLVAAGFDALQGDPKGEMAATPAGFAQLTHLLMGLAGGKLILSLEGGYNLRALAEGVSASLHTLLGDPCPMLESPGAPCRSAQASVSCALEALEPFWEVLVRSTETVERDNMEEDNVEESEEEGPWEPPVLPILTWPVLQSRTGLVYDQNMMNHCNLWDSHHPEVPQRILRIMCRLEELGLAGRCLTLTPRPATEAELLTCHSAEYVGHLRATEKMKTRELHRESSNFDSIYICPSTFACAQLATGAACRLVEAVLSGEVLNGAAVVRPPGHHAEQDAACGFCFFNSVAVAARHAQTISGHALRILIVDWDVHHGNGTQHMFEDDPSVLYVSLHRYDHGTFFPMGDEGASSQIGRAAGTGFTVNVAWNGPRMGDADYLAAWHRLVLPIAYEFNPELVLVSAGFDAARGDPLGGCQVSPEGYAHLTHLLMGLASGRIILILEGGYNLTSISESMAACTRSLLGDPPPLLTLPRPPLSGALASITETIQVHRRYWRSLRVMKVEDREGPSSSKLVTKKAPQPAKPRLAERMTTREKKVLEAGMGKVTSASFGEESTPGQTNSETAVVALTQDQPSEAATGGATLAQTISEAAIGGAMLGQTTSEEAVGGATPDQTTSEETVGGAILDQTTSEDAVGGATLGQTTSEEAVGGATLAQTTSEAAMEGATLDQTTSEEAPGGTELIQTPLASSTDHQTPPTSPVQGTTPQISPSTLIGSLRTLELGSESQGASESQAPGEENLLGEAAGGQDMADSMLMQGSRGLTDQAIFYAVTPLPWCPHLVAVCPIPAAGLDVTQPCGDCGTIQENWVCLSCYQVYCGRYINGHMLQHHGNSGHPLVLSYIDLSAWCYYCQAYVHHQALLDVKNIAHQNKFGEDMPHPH
In short: (§1)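 Cells exposed for 24 h at indicated concentrations; lysates immunoblotted for acetyl-α-tubulin, acetyl-histone H3, PARP, with GAPDH as loading control.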

[2] = biological target: T1, Protein deacetylase HDAC6 (Homo sapiens); experiment: Inhibition of HDAC6 in imatinib-resistant human SUP-B15 cells assessed as increase in acetyl-alpha tubulin expression at 0.1 to 10 uM after 24 hrs by immunoblot assay; type: cell-based; in short: as §1
[3] = biological target: T1, Protein deacetylase HDAC6 (Homo sapiens); experiment: Inhibition of HDAC6 in imatinib-resistant human SUP-B15 cells assessed as increase in acetyl-histone H3 expression at 0.1 to 10 uM after 24 hrs by immunoblot assay; type: cell-based; in short: as §1
SEM cells [4] = experiment: Inhibition of HDAC6/chymotrypsin-like activity of 20S proteasome in human SEM cells assessed as increase in cleaved PARP expression at 0.1 to 10 uM after 24 hrs by immunoblot assay; type: cell-based; in short: as §1
[5] = biological target: T2, Proteasome component C5 (Homo sapiens) (UniProt P20618); experiment: Inhibition of caspase-like activity of 20S proteasome in human SEM cells at 4 nM to 25 uM using Z-nLPnLD-aminoluciferin as substrate after 2 hrs by proteasome-Glo assay; type: cell-based
T2 sequence (whole entry): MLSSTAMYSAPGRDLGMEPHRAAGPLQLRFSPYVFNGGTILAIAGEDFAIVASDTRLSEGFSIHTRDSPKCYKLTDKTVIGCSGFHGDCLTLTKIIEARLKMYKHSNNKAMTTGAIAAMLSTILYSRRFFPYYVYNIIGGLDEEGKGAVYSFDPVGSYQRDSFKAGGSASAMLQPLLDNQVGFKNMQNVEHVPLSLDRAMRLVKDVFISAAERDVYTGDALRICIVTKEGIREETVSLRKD

[6] = Cytotoxicity against human BCP-ALL cells derived from patient 3 after 72 hrs by CellTiter-Glo luminescent cell viability assay; type: functional, cell-based
PBMC = experiment: cells; type: ADME, cell-based; conditions: Homo sapiens, 72 h
SEM cells [7] = experiment: Induction of apoptosis in human SEM cells at IC50 to 2 times IC50 after 48 hrs by annexin V/propidium iodide staining-based FACS analysis relative to control; type: functional
In short: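 After 48 h treatment at IC50 or 2x IC50, cells double-stained with annexin V and PI and analysed by FACS. Cells scored as living, early apoptotic (annexin V+), late apoptotic (both+) or necrotic (PI+).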

SEM cells [8] = experiment: Cell cycle arrest in human SEM cells assessed as reduction in cell levels at G2/M phase at IC50 to 2 times IC50 after 48 hrs by propidium iodide staining-based FACS analysis; type: functional
SEM cells [9] = experiment: Inhibition of HDAC6/chymotrypsin-like activity of 20S proteasome in human SEM cells assessed as increase in HSP27 protein expression at 0.1 to 10 uM after 18 hrs by Western blot assay; type: cell-based
In short: (§2)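 Cells treated 18 h at indicated concentrations; lysates analysed by western blot for heat shock (Grp94, HSP70, HSP40, HSP27), UPR (BIP, ATF4, ATF6, pJNK) and autophagy (LC3B, p62) proteins.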

SEM cells [10] = experiment: Inhibition of HDAC6/chymotrypsin-like activity of 20S proteasome in human SEM cells assessed as increase in ATF4 protein expression at 0.1 to 10 uM after 18 hrs by Western blot assay; type: cell-based; in short: as §2
SEM cells [11] = experiment: Inhibition of HDAC6/chymotrypsin-like activity of 20S proteasome in human SEM cells assessed as decrease in aggresome accumulation at IC50 to 2 times IC50 after 18 hrs by fluorescence microscopic method; type: cell-based
In short: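 Cells treated 18 h, then stained with a proteostat aggresome dye plus DNA stain. Imaged by fluorescence microscopy (63X objective) or analysed by FACS, with aggresome propensity factor from relative mean fluorescence intensity.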

inhibition [1]: Active
inhibition [2]: Active
inhibition [3]: Active
inhibition [5]: inactive
SMILES: C[C@H](NC(=O)[C@H](CC(=O)NCC(C)(C)C)NC(=O)c1ccc(C(=O)NO)cc1)C(=O)NCc1ccccc1
inhibition (SEM cells [4]): Active
IC50 [6]: 5.23 µM
IC50 (PBMC): > 25 µM
fold change (FC) (SEM cells [7]): 5
Activity (SEM cells [8]): Active
inhibition (SEM cells [9]): Active
inhibition (SEM cells [10]): Active
inhibition (SEM cells [11]): Active

— ChEMBL document CHEMBL4152390, “Discovery of the First-in-Class Dual Histone Deacetylase-Proteasome Inhibitor” (J Med Chem, 2018)
